≈ marks a conversion by molar mass, not a printed value. Calls of active or inactive are those of the source. The rule behind the calls is not given here.
Columns and labels:
[1] = Cytotoxicity against HUVEC; format: cell-based; details: human, HUVEC cells; read-out: ED50 (the source's name)
Procedure, shortened: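 Commercial HUVECs grown in EGM-2 medium. Growth measured by the sulforhodamine B assay: 48 h exposure, TCA fixation, SRB stain, optical density read. ED50 = concentration giving 50% inhibition, taken from plotted data.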

[2] = system: HUVEC; test: Induction of microtubule depolymerization in HUVEC at 10 uM after 1 hr; format: functional, cell-based; details: Homo sapiens
Procedure, shortened: (§1)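 Primary HUVECs from umbilical cords grown in M199 with 20% human serum, CD31-authenticated. About 3×10^4 cells on gelatin-coated coverslips, 24 h at 37 °C, then compound from DMSO for 30 min to 4 h, in duplicate. Cells methanol-fixed, stained with anti-α-tubulin and TRITC secondary plus Hoechst, imaged by confocal microscopy and scored for microtubule damage.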

[3] = Displacement of [3H]colchicine from tubulin
Procedure, shortened: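 [3H]colchicine binding with 1.0 μM tubulin, 5.0 μM [3H]colchicine and inhibitor at 1.0 μM.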

[4] = system: HUVEC; test: Induction of microtubule depolymerization in HUVEC at 10 uM after 4 hrs; format: functional, cell-based; details: Homo sapiens; procedure, shortened: as §1
[5] = system: HUVEC; test: Induction of microtubule damage in HUVEC at 1 uM after 4 hrs; format: functional, cell-based; details: Homo sapiens; procedure, shortened: as §1
[6] = system: Enterobacter cloacae; test: Antimicrobial activity against Enterobacter cloacae ATCC 13047 at 64 ug/mL after 24 hrs by broth microdilution assay; format: functional, organism-based
Procedure, shortened: (§2)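 NCCLS bacterial broth microdilution (M7-A5). Overnight colonies diluted to about 5×10^5 CFU/mL final; 2-fold compound dilutions (DMSO stock) in cation-adjusted Mueller Hinton II broth; DMSO turbidity control; 35 °C without agitation, 24 h. MIC = lowest concentration with optically clear wells.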

[7] = system: SF-268; test: Cytotoxicity against human SF268 cells after 48 hrs by sulforhodamine B assay; format: functional; details: SF-268, 48 h
Procedure, shortened: (§3)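 Human tumor lines exposed to compound for 48 h, then fixed with trichloroacetic acid and stained with sulforhodamine B (NCI standard protocol); optical density read on a microplate reader. GI50 is the concentration giving a 50% reduction in net protein increase, calculated from optical density data.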

[8] = system: HUVEC; test: Reduction of junction numbers in HUVEC at 0.001 ug/mL; format: functional, cell-based; details: Homo sapiens
Procedure, shortened: (§4)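 Matrigel cord formation (NCI DTP protocol). Commercial HUVECs in EGM-2; Matrigel polymerized 15 min at RT then 30 min at 37 °C; 100 μL of 2×10^5 cells/mL plus compound solution; 24 h incubation. Imaged by inverted microscope; cord length and junction number compared with untreated controls.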

[9] = system: KM-20L2; test: Cytotoxicity against human KM20L2 cells after 48 hrs by sulforhodamine B assay; format: functional; details: KM-20L2, 48 h; procedure, shortened: as §3
[10] = system: HUVEC; test: Induction of microtubule damage in HUVEC at 1 uM after 1 hr; format: functional, cell-based; details: Homo sapiens; procedure, shortened: as §1
[11] = system: HUVEC; test: Induction of microtubule depolymerization in HUVEC at 10 uM after 30 mins; format: functional, cell-based; details: Homo sapiens; procedure, shortened: as §1
[12] = system: DU-145; test: Cytotoxicity against human DU145 cells after 48 hrs by sulforhodamine B assay; format: functional; details: DU-145, 48 h; procedure, shortened: as §3
[13] = system: BXPC-3; test: Cytotoxicity against human BxPC3 cells after 48 hrs by sulforhodamine B assay; format: functional; details: BXPC-3, 48 h; procedure, shortened: as §3
[14] = system: Escherichia coli; test: Antimicrobial activity against Escherichia coli ATCC 25922 at 64 ug/mL after 24 hrs by broth microdilution assay; format: functional, organism-based; procedure, shortened: as §2
[15] = system: Micrococcus luteus; test: Antimicrobial activity against Micrococcus luteus Presque Isle 456 after 24 hrs by broth microdilution assay; format: functional; procedure, shortened: as §2
[16] = system: HUVEC; test: Reduction of junction numbers in HUVEC at 0.01 ug/mL; format: functional, cell-based; details: Homo sapiens; procedure, shortened: as §4
[17] = system: HUVEC; test: Induction of microtubule damage in HUVEC at 1 uM after 2 hrs; format: functional, cell-based; details: Homo sapiens; procedure, shortened: as §1
[18] = system: Candida albicans; test: Antimicrobial activity against Candida albicans ATCC 90028 at 64 ug/mL after 48 hrs by broth microdilution assay; format: functional, organism-based
Procedure, shortened: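 Yeast NCCLS broth microdilution (M27-A). Inoculum 0.5 to 2.5×10^3 CFU/mL; 2-fold dilutions in 0.165 M MOPS-buffered RPMI 1640, pH 7.0; compound from DMSO, DMSO-only turbidity control; 35 °C without agitation; read at 48 h (Candida). MIC = lowest concentration giving no visible growth.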

[19] = system: HUVEC; test: Reduction of cord length in HUVEC at 0.01 ug/mL; format: functional, cell-based; details: Homo sapiens; procedure, shortened: as §4
[20] = system: MCF7; test: Cytotoxicity against human MCF7 cells after 48 hrs by sulforhodamine B assay; format: functional; details: MCF7, 48 h; procedure, shortened: as §3
[21] = system: Streptococcus pneumoniae; test: Antimicrobial activity against Streptococcus pneumoniae ATCC 6303 after 24 hrs by broth microdilution assay; format: functional; details: ATCC 6303, 24 h
Procedure, shortened: (§5)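 Streptococcus tested by NCCLS broth microdilution in cation-adjusted MHII broth with 3% lysed horse blood. Final inoculum about 5×10^5 CFU/mL; 2-fold compound dilutions from DMSO; DMSO turbidity control; 35 °C without agitation, 24 h. MIC = lowest concentration with no visible growth.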

[22] = system: Cryptococcus neoformans; test: Antimicrobial activity against Cryptococcus neoformans ATCC 90112 after 72 hrs by broth microdilution assay; format: functional; details: ATCC 90112, 72 h
Procedure, shortened: (§6)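 Yeast NCCLS broth microdilution (M27-A). Inoculum 0.5 to 2.5×10^3 CFU/mL; 2-fold dilutions in 0.165 M MOPS-buffered RPMI 1640, pH 7.0; compound from DMSO, DMSO-only turbidity control; 35 °C without agitation; read at 72 h (Cryptococcus). MIC = lowest concentration giving no visible growth.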

[23] = system: HUVEC; test: Induction of microtubule depolymerization in HUVEC at 10 uM after 2 hrs; format: functional, cell-based; details: Homo sapiens; procedure, shortened: as §1
[24] = system: P388; test: Cytotoxicity against mouse P388 cells after 48 hrs by Coulter particle counting; details: P388, 48 h, read-out: ED50 (the source's name)
[25] = system: NCI-H460; test: Cytotoxicity against human NCI-H460 cells after 48 hrs by sulforhodamine B assay; format: functional; details: NCI-H460, 48 h; procedure, shortened: as §3
[26] = system: Neisseria gonorrhoeae; test: Antimicrobial activity against Neisseria gonorrhoeae ATCC 49226 after 24 hrs by broth microdilution assay; format: functional; details: ATCC 49226, 24 h
Procedure, shortened: (§7)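 Neisseria tested by NCCLS broth microdilution in gonococcal typing broth. Final inoculum about 5×10^5 CFU/mL; 2-fold compound dilutions from DMSO; DMSO turbidity control; 37 °C with 5% CO₂ without agitation, 24 h. MIC = lowest concentration with no visible growth.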

[27] = system: Staphylococcus aureus; test: Antimicrobial activity against Staphylococcus aureus ATCC 29213 at 64 ug/mL after 24 hrs by broth microdilution assay; format: functional, organism-based; procedure, shortened: as §2
[28] = system: HUVEC; test: Induction of microtubule damage in HUVEC at 1 uM after 30 mins; format: functional, cell-based; details: Homo sapiens; procedure, shortened: as §1
[29] = system: Enterococcus faecalis; test: Antimicrobial activity against Enterococcus faecalis ATCC 29212 at 64 ug/mL after 24 hrs by broth microdilution assay; format: functional, organism-based; procedure, shortened: as §2
[30] = system: HUVEC; test: Reduction of cord length in HUVEC at 0.001 ug/mL; format: functional, cell-based; details: Homo sapiens; procedure, shortened: as §4
[31] = Inhibition of tubulin polymerization
Procedure, shortened: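 Turbidimetry at 350 nm. Compound at varying concentrations preincubated with 10 μM (1.0 mg/mL) purified tubulin, chilled on ice, then 0.4 mM GTP added and polymerization followed at 30 °C. Extent of polymerization at 20 min measured.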

[32] = system: Stenotrophomonas maltophilia; test: Antimicrobial activity against Stenotrophomonas maltophilia ATCC 13637 at 64 ug/mL after 24 hrs by broth microdilution assay; format: functional, organism-based; procedure, shortened: as §2
[33] = system: Streptococcus pneumoniae; test: Antimicrobial activity against Streptococcus pneumoniae ATCC 6303 at 64 ug/mL after 24 hrs by broth microdilution assay; format: functional, organism-based; procedure, shortened: as §5
[34] = system: Micrococcus luteus; test: Antimicrobial activity against Micrococcus luteus Presque Isle 456 at 64 ug/mL after 24 hrs by broth microdilution assay; format: functional, organism-based; procedure, shortened: as §2
[35] = system: Cryptococcus neoformans; test: Antimicrobial activity against Cryptococcus neoformans ATCC 90112 at 64 ug/mL after 72 hrs by broth microdilution assay; format: functional, organism-based; procedure, shortened: as §6
[36] = system: Neisseria gonorrhoeae; test: Antimicrobial activity against Neisseria gonorrhoeae ATCC 49226 at 64 ug/mL after 24 hrs by broth microdilution assay; format: functional, organism-based; procedure, shortened: as §7
[37] = system: HUVEC; test: Induction of microtubule depolymerization in HUVEC at 1 uM after 4 hrs; format: functional, cell-based; details: Homo sapiens
Procedure, shortened: (§8)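 Primary HUVECs from umbilical cords, grown in M199 with 20% human serum, were seeded (~3×10^4) on gelatin-coated coverslips and grown 24 h at 37 °C. Compound in DMSO was added (final 1, 10 or 100 μM), with duplicate plates. Cells were fixed in ice-cold methanol and immunostained for α-tubulin (TRITC secondary) and with Hoechst. Microtubule disruption was scored by confocal microscopy.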

[38] = system: HUVEC; test: Induction of microtubule depolymerization in HUVEC at 1 uM after 2 hrs; format: functional, cell-based; details: Homo sapiens; procedure, shortened: as §8
[39] = system: Staphylococcus aureus; test: Antimicrobial activity against Staphylococcus aureus ATCC 29213 after 24 hrs by broth microdilution assay; format: functional; details: ATCC 29213, 24 h; procedure, shortened: as §2

Row | SMILES | Activity [2] | Activity [3] [%] | Activity [4] | Activity [6] | GI50 [7] [µg/mL] | GI50 [9] [µg/mL] | GI50 [12] [µg/mL] | GI50 [13] [µg/mL] | Activity [14] | MIC [15] [µg/mL] | Activity [18] | GI50 [20] [µg/mL] | MIC [21] [µg/mL] | MIC [22] [µg/mL] | EC50 [24] [µg/mL] | GI50 [25] [µg/mL] | MIC [26] [µg/mL] | Activity [27] | Activity [29] | Activity [32] | also measured
1 | COc1ccc(/C=C\c2cc(F)c(OC)c(OC)c2)cc1O [FLUORCOMBSTATIN] | Active | 75 | Active | inactive | < 0.0016 | > 1 | 0.0019 (≈ 0.00624 µM) | 0.745 (≈ 2.45 µM) | inactive | 32 (≈ 105 µM) | inactive | < 0.0027 | 64 (≈ 210 µM) | 64 (≈ 210 µM) | < 0.002 | < 0.0032 | 32 (≈ 105 µM) | inactive | inactive | inactive | CC50 [1]: 0.00025 µg/mL (≈ 0.000822 µM); Activity [5]: Active; Activity [8]: Active; Activity [10]: Active; Activity [11]: Active; Activity [16]: Active; Activity [17]: Active; Activity [19]: Active; Activity [23]: Active; Activity [28]: Active; Activity [30]: Active; IC50 [31]: 1500 nM
2 | COc1ccc(/C=C/c2cc(Br)c(OC)c(OC)c2)cc1O |  |  |  | inactive | 0.18 (≈ 0.493 µM) | 1.2 (≈ 3.29 µM) | 0.13 (≈ 0.356 µM) | 1.6 (≈ 4.38 µM) | inactive |  | inactive | 0.14 (≈ 0.383 µM) |  |  | 0.0174 (≈ 0.0476 µM) | 0.15 (≈ 0.411 µM) |  | inactive | inactive | inactive | Activity [33]: inactive; Activity [34]: inactive; Activity [35]: inactive; Activity [36]: inactive
3 | COc1ccc(/C=C\c2cc(Cl)c(OC)c(OC)c2)cc1O | Active | 85 | Active | inactive | < 0.0009 | 0.27 (≈ 0.842 µM) | 0.00025 (≈ 0.000779 µM) | 0.32 (≈ 0.998 µM) | inactive | 32 (≈ 99.8 µM) | inactive | 0.0026 (≈ 0.00811 µM) | 32 (≈ 99.8 µM) | 64 (≈ 200 µM) | 0.0024 (≈ 0.00748 µM) | 0.00026 (≈ 0.000811 µM) | 16 (≈ 49.9 µM) | inactive | inactive | inactive | Activity [37]: Active; Activity [10]: Active; Activity [11]: Active; Activity [38]: Active; Activity [23]: Active; Activity [28]: Active; IC50 [31]: 1600 nM
4 | COc1ccc(/C=C/c2cc(F)c(OC)c(OC)c2)cc1O |  |  |  | inactive | 0.35 (≈ 1.15 µM) | 0.53 (≈ 1.74 µM) | 0.18 (≈ 0.591 µM) | 2.2 (≈ 7.23 µM) | inactive | 16 (≈ 52.6 µM) | inactive | 0.051 (≈ 0.168 µM) | 64 (≈ 210 µM) | 64 (≈ 210 µM) | 0.253 (≈ 0.831 µM) | 0.18 (≈ 0.591 µM) | 8 (≈ 26.3 µM) |  | inactive | inactive | MIC [39]: 32 µg/mL (≈ 105 µM)

From ChEMBL document CHEMBL1151261, “Antineoplastic agents. 509: synthesis of fluorcombstatin phosphate and related 3-halostilbenes(1)” (J Nat Prod, 2005)
